# Screens as filed in PubChem BioAssay.
# T cell modulator: T cell immune modulation candidate; 0.068% of 330,000 active; AID 2052; response (vesicle binding), % at 7 µM; 2C CD8+ T cell-vesicle binding, flow cytometry; hits give low values;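 active = response, share of CD8 T cells binding vesicles, and their 90th percentile fluorescence all below set limits, cut at about 80% in these data, passing the limit was not always enough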;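 also: values below 100% mean blocked vesicle binding to the CD8+ T cells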
#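 Test system: purified 2C TCR transgenic mouse naive CD8+ T cells. Probe or stimulus: QL9-peptide-loaded Drosophila micro-vesicles bearing Ld, ICAM-1 and B7-1. Incubation: binding step 1.5 h, 37 °C, antibody labelling 20 min, ice. Measured by: flow cytometry of vesicle-bound cells.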
# Arr AP2 block: human beta-arrestin and AP2 interaction inhibition. inhibition, % at 10 µM. 0.31% of 340,000 active. FITC-arrestin peptide / GST-AP2 beads, flow cytometry; AP2 beta2 appendage carries R879A mutation;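 active = inhibition above a set limit, near 3 SD of compounds lacking own fluorescence, cut at about 54% in these data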;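 also: plate controls were DMSO wells for no effect and 5 µM unlabelled arrestin peptide for full effect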
#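 System: GST-AP2 R879A glutathione beads; medium: PBS, Tween 20 0.05%, BSA 0.1%; reagent: fluorescein-tagged arrestin peptide at 50 nM final; schedule: pre-incubation 12 min, peptide binding 1 h, room temperature; detection: flow cytometry, FL1 (488/535 nm); read-out: inhibition as reduced fluorescein signal on beads, percent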
# XiGFP reactiv: reactivates the inactive X chromosome in mouse fibroblasts; XiGFP mouse fibroblasts, % GFP-positive cells imaging, 3 d; cells co-treated with 5-aza-dC sensitizer; scaled so ellipticine positive control = 100%; activation, % at 7.58 µM; 0.055% of 360,000 active;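 active = mean normalized replicate activation at least 10% and every replicate at or above 10%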;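 also: 0% = median of on-plate neutral control wells and 100% = ellipticine 6 µM median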
#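 Material: SV40-immortalized XiGFP fibroblast cells, line 68-5-11 | Buffer or medium: DMEM containing 5-aza-dC | Dosing: One concentration, pinned | Times: 3 d treatment, 15 min room-temperature fixation | Controls: Ellipticine 6 µM positive control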
# beta cell repl: induces beta-cell replication in MIN6 cells. MIN6 cells proliferation, ATPlite luminescence, 48 h; cells starved in 0.2% serum; 100% = growth in 10% serum. 0.29% of 330,000 active. proliferation, % at 10 µM;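 active = compounds whose signal lies at least 3.5 SD above the mean of all wells on their plate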;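 also: 0% = DMSO-treated cells in low-serum medium and 100% = 10% serum control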
# NTR1 agonist: agonists of human neurotensin receptor NTR1; 0.17% of 330,000 active; NTR1-U2OS beta-arrestin-GFP spot imaging, agonist mode; activation, % at 20 µM; AID 493036;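 active = activation at or above 40% of the spot to cytoplasm intensity ratio, with at least 20 cells analyzed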;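 also: 0% = DMSO without peptide and 100% = 100 nM NTR1 peptide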
# Target sequence (P30989 whole entry, looked up): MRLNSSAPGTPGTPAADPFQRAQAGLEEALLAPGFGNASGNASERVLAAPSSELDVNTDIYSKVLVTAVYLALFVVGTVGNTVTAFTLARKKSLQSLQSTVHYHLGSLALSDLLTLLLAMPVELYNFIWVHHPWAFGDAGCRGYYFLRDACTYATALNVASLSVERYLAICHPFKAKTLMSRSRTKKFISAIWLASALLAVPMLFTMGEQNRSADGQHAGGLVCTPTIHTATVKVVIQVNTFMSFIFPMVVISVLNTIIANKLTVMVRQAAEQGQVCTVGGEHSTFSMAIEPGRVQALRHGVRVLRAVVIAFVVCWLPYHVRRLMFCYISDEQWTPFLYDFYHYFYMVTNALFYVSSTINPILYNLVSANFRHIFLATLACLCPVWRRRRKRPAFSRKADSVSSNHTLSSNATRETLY
# V-ATPase pH: alters yeast V-ATPase proton transport; S. cerevisiae, pHLuorin cytosolic pH fluorescence; response, % at 10 µM; 0.37% of 350,000 active; in the data active = response mostly above about 7.3%, no sharp cut-off; inactive = mostly below about 5.4%; also: actives read high
# Active calls of the source: *; i = inactive; · = no result given. Hits are enriched below; roughly 0.89% of the tested compounds scored in any of these assays.
SMILES,T cell modulator,Arr AP2 block,XiGFP reactiv,beta cell repl,NTR1 agonist,V-ATPase pH
CCOc1ccc(S(=O)(=O)N2CCC(C(N)=O)CC2)c2ccccc12,274,7,·,0,-4,22*
N#CCCN(CCC#N)S(=O)(=O)c1ccc(C(=O)Nc2nc(-c3ccccc3)c(C(=O)c3ccccc3)s2)cc1,331,-3,0,-4,5,0
O=C(NCc1ccccc1)c1ccc(CS(=O)(=O)Cc2ccccc2F)o1,253,-14,0,0,-1,-2
CCOC(=O)C1CCN(C(=O)CN2C(=O)c3ccccc3S2(=O)=O)CC1,0.0*,4,0,-5,0,1
Cc1ccc(Cl)c2c1NC(=O)C2=O,0.0*,-4,0,-3,1,7
COc1ccc(CN2C(=O)C(C)Nc3ncnc(N4CCN(c5ccccn5)CC4)c32)cc1 (centres undefined),0.0*,7,0,-3,-1,-6
CC(C)(C)C(=O)/C=c1\s/c(=C\c2ccc(-c3ccc([N+](=O)[O-])cc3)o2)c(=O)n1CC(=O)NC(N)=O,i,-6,110*,-2,-3,2
Cc1c(C(=O)O)cccc1-n1c(C)cc(/C=N/Nc2ccc([N+](=O)[O-])cn2)c1C,235,16,0,-5,-2,16*
CO[C@H]1CN(C)C(=O)c2cc(NC(=O)NC(C)C)ccc2OC[C@H](C)NC[C@@H]1C,·,·,-1,·,·,·
Cc1cc(S(=O)(=O)N2CCN(Cc3ccccc3)CC2)c(C)s1,74*,2,0,1,2,-2
CCC(=O)N1CC2(C1)[C@H](c1ccc(-c3cccc(F)c3)cc1)[C@H](CO)N2CC1CC1,·,·,0,·,·,·
CO[C@H]1CN(C)C(=O)c2ccc(NC(=O)Nc3c(C)noc3C)cc2OC[C@@H](C)NC[C@@H]1C,·,·,0,·,·,·
CO[C@@H]1CN(C)C(=O)c2cc(NC(=O)Nc3ccccc3F)ccc2OC[C@@H](C)NC[C@@H]1C,·,·,0,·,·,·
C[C@H](CO)N1C[C@H](C)[C@H](CN(C)S(=O)(=O)c2ccc(F)cc2)Oc2ccc(NC(=O)Nc3ccc4c(c3)OCO4)cc2CC1=O,·,·,-1,·,·,·
CCN1/C(=C/c2ccc3cc(C)cc(C)c3[n+]2CC)Sc2cc(C)ccc21,·,-55,110*,·,·,9
CN(C(=O)CSc1nnc(-c2ccc(F)cc2)n1C)C1CCS(=O)(=O)C1 (centres undefined),187,-13,0,-2,-1,10*
C/C=C/c1cnc2c(c1)C(=O)N([C@H](C)CO)C[C@@H](C)[C@H](CN(C)C(=O)CN1CCOCC1)O2,·,·,-1,·,·,·
CCOc1ccc(C(=O)/C=C/c2cn(CN3CCN(C)CC3)c3ccccc23)cc1,426,9,·,-7,49*,-2
O=C(Cc1ccccc1)N[C@@H]1CC[C@@H](CC(=O)N2CCCCC2)O[C@@H]1CO,·,·,0,·,·,·
CCOC(=O)C1=C(CS(=O)(=O)c2ccc(C)cc2)NC(=O)NC1c1ccc(O)c(OC)c1 (centres undefined),148,-13,0,-1,1,3
NC(=S)N/N=C/c1ccc(C23CC4CC(CC(C4)C2)C3)cc1,221,·,·,-4,44*,·
Cc1nc(SCC(=O)NCC2CCCO2)c2c(C)c(C)sc2n1 (centres undefined),188,8,0,1,0,13*
CO[C@H]1CN(C)C(=O)c2cc(NS(C)(=O)=O)ccc2OC[C@H](C)N(CC2CC2)C[C@@H]1C,·,·,0,·,·,·
COc1cc(OC)cc(-c2oc(=O)c3cc(OC)c(OC)cc3c2C(F)(F)F)c1,60*,4,0,-2,2,5
CCOC(=O)c1c(C)[nH]c(C(=O)OCC(=O)Nc2ccc(Cl)cn2)c1C,579,6,0,-1,1,5
SMILES,T cell modulator,Arr AP2 block,XiGFP reactiv,beta cell repl,NTR1 agonist,V-ATPase pH
CC1CCc2nc3ccccc3c(C(=O)OCC(=O)N3CCc4ccccc43)c2C1 (centres undefined),357,6,·,2,19,16*
O=C1NC2(CCCCC2)C(=O)N1c1ccccc1,i,-2,·,0,0,0
CNC(=O)C1CCC(=O)N1Cc1ccc(C)cc1 (centres undefined),356,1,·,-1,3,-1
CN(C)C(=O)C[C@@H]1C[C@H]2c3cc(NS(=O)(=O)c4ccc(F)cc4)ccc3O[C@H]2[C@@H](CO)O1,·,·,0,·,·,·
COc1ccccc1C#Cc1ccc2c(c1)[C@H]1[C@H](CCN1S(=O)(=O)c1ccc(C)cc1)[C@H](CO)N2C,·,·,0,·,·,·
CC(C)NC(=O)N[C@H]1C=C[C@@H](CC(=O)NCc2ccc(Oc3ccccc3)cc2)O[C@@H]1CO,·,·,0,·,·,·
CCN(CCn1cccn1)Cc1nc(-c2ccccc2)no1,0,24,0,-3,-1,0
CCOC(=O)C1CCN(C(=S)Nc2cc(C)ccc2C)CC1,504,4,0,-3,0,22*
COc1ccc2c(c1)-c1c(sn(-c3ccc(OC)c(OC)c3)c1=S)C(C)(C)N2,70*,1,·,0,7,8
Cc1cc(C)c(C#N)c(SCc2ccc(F)cc2)n1,369,3,0,1,-2,-3
COC(=O)C(O)(NC(=O)NC(C)=O)C(F)(F)F (centres undefined),329,21,·,0,1,14*
Cc1noc(C)c1NC(=O)Nc1cccc2c1O[C@@H](CN(C)C(=O)Nc1ccc(F)cc1)[C@H](C)CN([C@@H](C)CO)C2=O,·,·,0,·,·,·
COc1ccc(-c2cn(CC[C@@H]3CC[C@H](NC(=O)Nc4ccc(F)cc4)[C@@H](CO)O3)nn2)cc1,·,·,0,·,·,·
Cc1cccc(-c2nnc3n2N=C(c2ccccc2Br)CS3)c1,110,-4,·,7.3*,5,2
Cn1c(Cn2c(=O)sc3ccccc32)nnc1SCC(=O)NC1CCCCC1,68*,11,·,5,0,2
Cc1cc(C)n(-c2ccc(C(=O)NCC(c3ccco3)N3CCCC3)cc2)n1 (centres undefined),78,-13,0,0,1,16*
COc1ccc(N2C(=O)C(CC(=O)Nc3ccccc3)N(Cc3cccs3)C2=O)cc1 (centres undefined),413,27,0,-3,-2,16*
CN1CCN(C2=C(Cl)C(=O)C(c3cnc(N4CCCCC4)s3)=C(Cl)C2=O)CC1,260,107*,·,-6,7,17*
C[C@H](CO)N1C[C@H](C)[C@H](CN(C)Cc2ccc(C(=O)O)cc2)OCCCC[C@H](C)Oc2ccc(NC(=O)Nc3ccc(C(F)(F)F)cc3)cc2C1=O,·,·,0,·,·,·
O=[N+]([O-])c1ccc(N2CCN(S(=O)(=O)c3ccccc3[N+](=O)[O-])CC2)cc1N1CCc2ccccc2C1,524,-3,0,6.0*,1,4
CCN1/C(=C\c2ccc3cc(C)ccc3[n+]2CC)Sc2cc(C)c(C)cc21,·,-40,77*,·,·,3
